# Results from the M2OR odorant receptor database.
# How the values were obtained:
# Conditions in all cases: stereoisomer not certain
# UniProt Q7TRW1 = target: T1, UniProt Q7TRW1
# T1 sequence (whole entry): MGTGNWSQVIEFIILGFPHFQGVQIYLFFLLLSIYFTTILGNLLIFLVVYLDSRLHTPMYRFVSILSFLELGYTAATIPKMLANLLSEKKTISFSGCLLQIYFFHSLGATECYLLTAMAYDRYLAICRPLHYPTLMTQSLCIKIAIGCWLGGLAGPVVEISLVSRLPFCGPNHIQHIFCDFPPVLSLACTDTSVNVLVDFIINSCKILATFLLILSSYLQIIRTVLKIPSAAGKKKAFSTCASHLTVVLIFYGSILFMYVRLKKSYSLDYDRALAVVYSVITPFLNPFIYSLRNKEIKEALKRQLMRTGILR
# Summary of the method: (§1)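 Transient luciferase assays in mammalian cell lines were common, though methods varied by source. The values come from published papers and their supplementary material, with extra details from the original authors when needed. Responsive refers to a measured signal the original authors judged statistically different from baseline, and non-responsive (inactive) to the remainder.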
# UniProt Q8VEU7 = target: T2, UniProt Q8VEU7
# T2 sequence (whole entry): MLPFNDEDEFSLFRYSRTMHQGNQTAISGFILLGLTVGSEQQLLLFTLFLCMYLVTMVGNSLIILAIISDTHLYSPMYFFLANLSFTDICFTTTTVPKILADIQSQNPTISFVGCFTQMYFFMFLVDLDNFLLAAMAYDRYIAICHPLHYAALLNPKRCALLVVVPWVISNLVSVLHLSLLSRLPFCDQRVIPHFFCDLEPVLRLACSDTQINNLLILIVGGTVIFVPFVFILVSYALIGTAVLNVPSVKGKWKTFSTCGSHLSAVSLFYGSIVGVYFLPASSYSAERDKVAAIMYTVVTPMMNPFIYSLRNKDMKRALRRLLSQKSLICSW
# Summary of the method: as §1
# UniProt Q8VF05 = target: T3, UniProt Q8VF05
# T3 sequence (whole entry): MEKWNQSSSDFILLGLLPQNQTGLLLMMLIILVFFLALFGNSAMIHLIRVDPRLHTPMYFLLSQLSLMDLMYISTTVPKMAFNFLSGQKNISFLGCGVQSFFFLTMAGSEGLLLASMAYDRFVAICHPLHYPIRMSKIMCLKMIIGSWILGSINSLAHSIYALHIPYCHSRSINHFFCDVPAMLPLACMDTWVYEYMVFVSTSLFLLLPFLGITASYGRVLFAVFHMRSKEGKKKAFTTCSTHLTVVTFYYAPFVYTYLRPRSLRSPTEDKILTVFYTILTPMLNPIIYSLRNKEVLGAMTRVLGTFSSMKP
# Summary of the method: as §1
# UniProt Q8VF24 = target: T4, UniProt Q8VF24
# T4 sequence (whole entry): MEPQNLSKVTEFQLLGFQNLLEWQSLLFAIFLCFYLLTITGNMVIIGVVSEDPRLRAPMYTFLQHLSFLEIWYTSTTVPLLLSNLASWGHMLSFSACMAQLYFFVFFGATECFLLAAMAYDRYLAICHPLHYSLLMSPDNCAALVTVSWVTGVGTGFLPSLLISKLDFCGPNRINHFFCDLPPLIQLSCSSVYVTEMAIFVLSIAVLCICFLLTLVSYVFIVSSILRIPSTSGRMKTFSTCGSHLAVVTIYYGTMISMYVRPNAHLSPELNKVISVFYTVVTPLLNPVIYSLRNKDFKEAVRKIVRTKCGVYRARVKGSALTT
# Summary of the method: as §1
# UniProt Q8VF44 = target: T5, UniProt Q8VF44
# T5 sequence (whole entry): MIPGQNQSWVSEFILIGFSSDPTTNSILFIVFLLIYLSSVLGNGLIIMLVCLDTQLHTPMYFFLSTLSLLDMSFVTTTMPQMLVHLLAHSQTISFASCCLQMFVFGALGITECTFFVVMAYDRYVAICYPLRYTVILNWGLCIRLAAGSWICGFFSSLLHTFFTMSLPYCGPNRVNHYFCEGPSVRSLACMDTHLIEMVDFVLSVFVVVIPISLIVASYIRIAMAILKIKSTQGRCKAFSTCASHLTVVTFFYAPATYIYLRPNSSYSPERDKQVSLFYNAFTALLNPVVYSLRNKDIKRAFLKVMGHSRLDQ
# Summary of the method: as §1
# UniProt Q7TRX0 = target: T6, UniProt Q7TRX0
# T6 sequence (whole entry): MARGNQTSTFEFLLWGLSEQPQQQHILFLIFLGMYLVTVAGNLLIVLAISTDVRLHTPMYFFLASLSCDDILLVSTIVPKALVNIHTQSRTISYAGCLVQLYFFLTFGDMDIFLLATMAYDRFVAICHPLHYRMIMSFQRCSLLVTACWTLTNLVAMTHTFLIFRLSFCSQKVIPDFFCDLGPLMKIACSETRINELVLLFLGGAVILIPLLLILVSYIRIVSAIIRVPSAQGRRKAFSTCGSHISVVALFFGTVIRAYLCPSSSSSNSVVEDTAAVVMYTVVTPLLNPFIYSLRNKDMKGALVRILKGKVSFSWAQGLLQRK
# Summary of the method: as §1
# UniProt Q8VF43 = target: T7, UniProt Q8VF43
# T7 sequence (whole entry): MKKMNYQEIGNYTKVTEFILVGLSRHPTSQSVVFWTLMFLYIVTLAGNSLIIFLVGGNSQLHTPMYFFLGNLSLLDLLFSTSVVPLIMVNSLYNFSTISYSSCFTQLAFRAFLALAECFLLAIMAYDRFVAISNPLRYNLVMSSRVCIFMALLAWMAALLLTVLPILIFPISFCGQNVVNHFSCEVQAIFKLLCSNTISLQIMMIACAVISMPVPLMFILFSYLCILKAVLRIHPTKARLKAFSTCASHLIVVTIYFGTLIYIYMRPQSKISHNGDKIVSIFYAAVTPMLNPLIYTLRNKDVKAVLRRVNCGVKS
# Summary of the method: as §1
# UniProt Q7TRN9 = target: UniProt Q7TRN9
# Sequence of UniProt Q7TRN9 (Q7TRN9 as listed by the source): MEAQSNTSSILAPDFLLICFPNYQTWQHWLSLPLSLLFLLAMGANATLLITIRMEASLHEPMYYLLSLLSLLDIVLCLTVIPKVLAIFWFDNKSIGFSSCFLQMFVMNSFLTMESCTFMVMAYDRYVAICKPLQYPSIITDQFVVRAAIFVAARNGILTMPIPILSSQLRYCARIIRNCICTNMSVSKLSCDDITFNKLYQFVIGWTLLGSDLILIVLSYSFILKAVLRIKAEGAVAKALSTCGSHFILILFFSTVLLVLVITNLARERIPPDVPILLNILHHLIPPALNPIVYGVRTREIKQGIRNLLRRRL
# Summary of the method: as §1
# UniProt Q7TRR8 = target: UniProt Q7TRR8
# Sequence of UniProt Q7TRR8 (Q7TRR8 as listed by the source): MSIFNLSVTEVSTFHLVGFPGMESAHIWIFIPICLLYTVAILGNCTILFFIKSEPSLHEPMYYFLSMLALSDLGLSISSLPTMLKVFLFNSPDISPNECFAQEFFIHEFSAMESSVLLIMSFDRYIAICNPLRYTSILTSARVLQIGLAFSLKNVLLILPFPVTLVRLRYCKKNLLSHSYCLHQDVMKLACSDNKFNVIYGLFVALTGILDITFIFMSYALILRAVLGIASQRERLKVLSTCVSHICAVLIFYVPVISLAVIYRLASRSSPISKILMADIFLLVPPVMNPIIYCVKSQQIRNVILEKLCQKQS
# Summary of the method: as §1
# UniProt Q8VF06 = target: UniProt Q8VF06
# Sequence of UniProt Q8VF06 (Q8VF06 as listed by the source): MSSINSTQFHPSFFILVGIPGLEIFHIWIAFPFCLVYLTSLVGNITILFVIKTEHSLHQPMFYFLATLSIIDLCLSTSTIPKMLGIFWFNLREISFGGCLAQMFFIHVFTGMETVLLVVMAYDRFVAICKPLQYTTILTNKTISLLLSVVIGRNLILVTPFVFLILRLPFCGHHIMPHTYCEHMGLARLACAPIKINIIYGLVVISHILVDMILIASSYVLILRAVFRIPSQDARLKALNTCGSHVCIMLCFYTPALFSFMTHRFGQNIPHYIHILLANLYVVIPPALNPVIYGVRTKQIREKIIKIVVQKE
# Summary of the method: as §1
# 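Further: active if original authors judged signal statistically different from baseline.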
smiles,measurement,setting,value
CCC1CCC(=O)O1 (stereo unspecified),odorant receptor agonist call,UniProt Q7TRW1,inactive
same,odorant receptor agonist call,UniProt Q8VEU7,inactive
same,odorant receptor agonist call,UniProt Q8VF05,active
same,odorant receptor agonist call,UniProt Q8VF24,inactive
same,odorant receptor agonist call,UniProt Q8VF44,inactive
O=Cc1ccccc1,odorant receptor agonist call,UniProt Q7TRX0,inactive
same,odorant receptor agonist call,UniProt Q8VF43,inactive
C=C(C)C1CC=C(C=O)CC1 (stereo unspecified),odorant receptor agonist call,UniProt Q7TRX0,inactive
same,odorant receptor agonist call,UniProt Q8VF43,inactive
O=c1cc(O)c2ccccc2o1,odorant receptor agonist call,UniProt Q7TRW1,inactive
same,odorant receptor agonist call,UniProt Q7TRX0,inactive
same,odorant receptor agonist call,UniProt Q8VEU7,inactive
same,odorant receptor agonist call,UniProt Q8VF05,inactive
same,odorant receptor agonist call,UniProt Q8VF24,inactive
same,odorant receptor agonist call,UniProt Q8VF43,inactive
same,odorant receptor agonist call,UniProt Q8VF44,inactive
O=C(O)CCCCCCCBr,odorant receptor agonist call,UniProt Q7TRN9,active
same,odorant receptor agonist call,UniProt Q7TRR8,inactive
same,odorant receptor agonist call,UniProt Q8VF06,inactive
CCCCCCC(Br)C(=O)O (stereo unspecified),odorant receptor agonist call,UniProt Q7TRX0,inactive
same,odorant receptor agonist call,UniProt Q8VF43,inactive
CC(C=O)Cc1ccc2c(c1)OCO2 (stereo unspecified),odorant receptor agonist call,UniProt Q7TRX0,inactive
same,odorant receptor agonist call,UniProt Q8VF43,inactive
CSSC,odorant receptor agonist call,UniProt Q7TRX0,inactive
same,odorant receptor agonist call,UniProt Q8VF43,inactive
Oc1ccccc1Br,odorant receptor agonist call,UniProt Q7TRX0,inactive
same,odorant receptor agonist call,UniProt Q8VF43,inactive
O=CC=Cc1ccccc1,odorant receptor agonist call,UniProt Q7TRX0,inactive
same,odorant receptor agonist call,UniProt Q8VF43,inactive
OCc1ccc2c(c1)OCO2,odorant receptor agonist call,UniProt Q7TRX0,inactive
same,odorant receptor agonist call,UniProt Q8VF43,inactive
CCCCC(Br)C(=O)O (stereo unspecified),odorant receptor agonist call,UniProt Q7TRX0,inactive
same,odorant receptor agonist call,UniProt Q8VF43,inactive
Cc1ccc(OC(=O)Cc2ccccc2)cc1,odorant receptor agonist call,UniProt Q7TRX0,inactive
same,odorant receptor agonist call,UniProt Q8VF43,inactive
C=CCc1ccccc1,odorant receptor agonist call,UniProt Q7TRW1,active
same,odorant receptor agonist call,UniProt Q8VEU7,inactive
same,odorant receptor agonist call,UniProt Q8VF05,inactive
same,odorant receptor agonist call,UniProt Q8VF24,inactive
same,odorant receptor agonist call,UniProt Q8VF44,inactive
COc1ccc(C=O)cc1,odorant receptor agonist call,UniProt Q7TRX0,inactive
same,odorant receptor agonist call,UniProt Q8VF43,inactive
O=Cc1ccc2c(c1)OCO2,odorant receptor agonist call,UniProt Q7TRX0,inactive
same,odorant receptor agonist call,UniProt Q8VF43,inactive
C=CCOC(=O)Cc1ccccc1,odorant receptor agonist call,UniProt Q7TRW1,inactive
same,odorant receptor agonist call,UniProt Q7TRX0,inactive
same,odorant receptor agonist call,UniProt Q8VEU7,inactive
same,odorant receptor agonist call,UniProt Q8VF05,active
same,odorant receptor agonist call,UniProt Q8VF24,inactive
same,odorant receptor agonist call,UniProt Q8VF43,inactive
same,odorant receptor agonist call,UniProt Q8VF44,inactive
